Experimental data reported in ChEMBL document CHEMBL3352470, “New ent-kauranes from the fruits of Annona glabra and their inhibitory nitric oxide production in LPS-stimulated RAW264.7 macrophages” (Bioorg Med Chem Lett, 2015).

Assays:
[1] = tested on: RAW264.7; test: Inhibition of LPS-induced nitric oxide production in mouse RAW264.7 cells after 24 hrs by Griess assay relative to vehicle-treated control; format: functional, cell-based; conditions: RAW264.7, 24 h
Outline: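 RAW 264.7 cells were seeded at 5×10^5 cells/mL. After 3 h they were pretreated with compound at a series of concentrations chosen from the screening results, then stimulated 24 h with 1 µg/mL LPS. Nitrite in the supernatant was read by the Griess reaction. IC50 came from the dose-dependent inhibition. Dexamethasone was the positive control.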

[2] = tested on: RAW264.7; test: Inhibition of LPS-induced nitric oxide production in mouse RAW264.7 cells at 30 uM after 24 hrs by Griess assay relative to vehicle-treated control; format: functional; conditions: RAW264.7, 24 h
Outline: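 RAW 264.7 cells were seeded at 5×10^5 cells/mL. After 3 h they were pretreated with compound at 3, 10 and 30 µM, then 1 µg/mL LPS was added for 24 h. Supernatant nitrite was measured by the Griess reaction. Controls were unstimulated cells, LPS alone and dexamethasone. Values are mean ± SD of three independent experiments.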

[3] = tested on: RAW264.7; test: Cytotoxicity against mouse RAW264.7 cells at 30 uM by MTT assay relative to control; format: cell-based; conditions: raw264.7, 30 µM

| Structure (SMILES) | IC50 [1] [µM] | inhibition at 30 µM [2] [%] | Activity [3] |
| --- | --- | --- | --- |
| CC1(C)CCC[C@]2(C)[C@@H]1CC[C@@]13C[C@@H](CC[C@H]12)[C@@](O)(CO)C3 | 17.1 | 70.4 | Non-toxic |
| CC1(C)CCC[C@]2(C)[C@@H]1CC[C@@]13C[C@@H](CC[C@H]12)[C@](O)(CO)C3 | 6.2 | 70.4 | Non-toxic |
| C[C@@]12CCC[C@@](C)(C(=O)O[C@@H]3O[C@H](CO)[C@@H](O)[C@H](O)[C@H]3O)[C@H]1C[C@H](O)[C@@]13C[C@@H](CC[C@@H]21)[C@@H](CO)C3 | > 30 |  | Non-toxic |
| C[C@@]12CCC[C@@](C)(C(=O)O)[C@H]1CC[C@@]13C[C@@H](CC[C@H]12)[C@](O)(CO)C3 | 14.3 | 70.4 | Non-toxic |
| C[C@@]12CCC[C@@](C)(C(=O)O[C@@H]3O[C@H](CO)[C@@H](O)[C@H](O)[C@H]3O)[C@H]1CC[C@@]13C[C@@H](CC[C@H]12)[C@@](O)(CO)C3 | > 30 |  | Non-toxic |
| C[C@@]12CCC[C@@](C)(C=O)[C@H]1CC[C@@]13C[C@@H](CC[C@H]12)[C@](O)(CO)C3 | 0.32 | 90 | Non-toxic |
| C[C@@]12CCC[C@@](C)(C(=O)O)[C@H]1C[C@H](O)[C@@]13C[C@@H](CC[C@@H]21)[C@@](O)(CO)C3 | 0.39 | 90 | Non-toxic |
| C[C@@]12CCC[C@@](C)(C(=O)O[C@@H]3O[C@H](CO)[C@@H](O)[C@H](O)[C@H]3O)[C@H]1C[C@H](O)[C@]13C=C(CO)[C@H](CC[C@@H]21)C3 | 0.01 | 90 | Non-toxic |
